According to ChEMBL document CHEMBL1140710, “Structure-activity relationships of cyclic lactam analogues of alpha-melanocyte-stimulating hormone (alpha-MSH) targeting the human melanocortin-3 receptor” (J Med Chem, 2008):

Tests used:
[1] = target: T1, Melanocyte-stimulating hormone receptor (Homo sapiens, UniProt Q01726); experiment: Displacement of [125I][Nle4,D-Phe7]alpha-MSH from human MC1 receptor expressed in HEK293 cells; assay type: cell-based
How it was run: (§1)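 Whole stably transfected HEK293 cells seeded 48 h before assay at 50000 cells/well. Binding buffer: MEM, 25 mM HEPES pH 7.4, 0.2% BSA, 1 mM 1,10-phenanthroline, leupeptin, bacitracin. Cells washed, lysed with NaOH/Triton X-100, gamma-counted. IC50 is mean of two triplicate experiments.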
Target sequence in this assay (Q01726 whole entry): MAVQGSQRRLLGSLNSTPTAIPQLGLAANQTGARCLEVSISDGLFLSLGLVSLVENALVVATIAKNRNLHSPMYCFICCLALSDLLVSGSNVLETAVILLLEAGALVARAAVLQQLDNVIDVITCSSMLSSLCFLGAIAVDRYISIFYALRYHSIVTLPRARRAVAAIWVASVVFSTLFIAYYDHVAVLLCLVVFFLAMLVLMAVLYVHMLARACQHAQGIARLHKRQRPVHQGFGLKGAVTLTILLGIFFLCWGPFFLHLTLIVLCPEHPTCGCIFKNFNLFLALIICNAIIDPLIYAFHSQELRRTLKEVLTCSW

[2] = target: T2, Melanocortin receptor 3 (Homo sapiens, UniProt P41968); experiment: biochemical; assay type: cell-based, HEK293
[3] = target: T3, Melanocortin receptor 4 (Homo sapiens, UniProt P32245); experiment: biochemical; assay type: cell-based, HEK293
[4] = target: T1, Melanocyte-stimulating hormone receptor; experiment: Agonist activity at human MC1 receptor expressed in HEK293 cells assessed as intracellular cAMP accumulation; assay type: functional, cell-based
How it was run: (§2)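 Stably transfected HEK293 cells seeded 48 h before assay at 50000 cells/well. Cells preincubated 1 min at 37 °C in Earle's balanced salt solution with 0.5 mM IBMX, then exposed to varying peptide concentrations for 3 min at 37 °C. Cells boiled 7 min, cAMP quantified by [3H]cAMP/PKA competition against a standard curve.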
Target sequence in this assay (Q01726 whole entry): as above

[5] = target: T4, Melanocortin receptor 5 (Homo sapiens, UniProt P33032); experiment: Displacement of [125I][Nle4,D-Phe7]alpha-MSH from human MC5 receptor expressed in HEK293 cells; assay type: cell-based; how it was run: as §1
[6] = target: T2, Melanocortin receptor 3; experiment: Antagonist activity at human MC3 receptor expressed in HEK293 cells assessed as inhibition of MT2 induced intracellular cAMP accumulation; assay type: functional, cell-based; conditions: for Kb: read-out: pA2 (converted)
[7] = target: T4, Melanocortin receptor 5; experiment: Antagonist activity at human MC5 receptor expressed in HEK293 cells assessed as inhibition of MT2 induced intracellular cAMP accumulation; assay type: functional, cell-based; conditions: read-out: pA2 (converted)
[8] = target: T2, Melanocortin receptor 3; experiment: Agonist activity at human MC3 receptor expressed in HEK293 cells assessed as intracellular cAMP accumulation; assay type: functional, cell-based; how it was run: as §2
[9] = target: T3, Melanocortin receptor 4; experiment: Agonist activity at human MC4 receptor expressed in HEK293 cells assessed as intracellular cAMP accumulation; assay type: functional, cell-based
How it was run: (§3)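 HEK293 cells stably transfected with the receptor, seeded 48 h ahead at 50000 cells/well. Preincubated 1 min at 37 °C in Earle's balanced salt solution with 0.5 mM IBMX, then exposed to peptide for 3 min at 37 °C. cAMP measured by [3H]cAMP/PKA competition against a standard curve.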

[10] = target: T4, Melanocortin receptor 5; experiment: Agonist activity at human MC5 receptor expressed in HEK293 cells assessed as intracellular cAMP accumulation; assay type: functional, cell-based; how it was run: as §3
[11] = target: T1, Melanocyte-stimulating hormone receptor; experiment: Agonist activity at human MC1 receptor expressed in HEK293 cells assessed as intracellular cAMP accumulation at 10 uM relative to MT2; assay type: functional, cell-based
How it was run: (§4)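 Stably transfected HEK293 cells seeded 48 h before assay at 50000 cells/well. Cells preincubated 1 min at 37 °C in Earle's balanced salt solution with 0.5 mM IBMX, then exposed to 10 μM peptide for 3 min at 37 °C. Cells boiled 7 min, cAMP measured by [3H]cAMP/PKA competition with a standard curve. Result expressed as percent of cAMP produced by 10 μM MT-II.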
Target sequence in this assay (Q01726 whole entry, looked up): as the sequence (Q01726 whole entry) above

[12] = target: T2, Melanocortin receptor 3; experiment: Agonist activity at human MC3 receptor expressed in HEK293 cells assessed as intracellular cAMP accumulation at 10 uM relative to MT2; assay type: functional, cell-based; how it was run: as §4
[13] = target: T3, Melanocortin receptor 4; experiment: Agonist activity at human MC4 receptor expressed in HEK293 cells assessed as intracellular cAMP accumulation at 10 uM relative to MT2; assay type: functional, cell-based; how it was run: as §4
[14] = target: T4, Melanocortin receptor 5; experiment: Agonist activity at human MC5 receptor expressed in HEK293 cells assessed as intracellular cAMP accumulation at 10 uM relative to MT2; assay type: functional, cell-based; how it was run: as §4
[15] = target: T1, Melanocyte-stimulating hormone receptor; experiment: Agonist activity at human MC1 receptor expressed in HEK293 cells assessed as intracellular cAMP accumulation at 10 uM; assay type: functional, cell-based; how it was run: as §4
Target sequence in this assay (Q01726 whole entry, looked up): as the sequence (Q01726 whole entry) above

[16] = target: T2, Melanocortin receptor 3; experiment: Agonist activity at human MC3 receptor expressed in HEK293 cells assessed as intracellular cAMP accumulation at 10 uM; assay type: functional, cell-based; how it was run: as §4
[17] = target: T3, Melanocortin receptor 4; experiment: Agonist activity at human MC4 receptor expressed in HEK293 cells assessed as intracellular cAMP accumulation at 10 uM; assay type: functional, cell-based; how it was run: as §4
[18] = target: T4, Melanocortin receptor 5; experiment: Agonist activity at human MC5 receptor expressed in HEK293 cells assessed as intracellular cAMP accumulation at 10 uM; assay type: functional, cell-based; how it was run: as §4

T2 sequence (P41968 whole entry): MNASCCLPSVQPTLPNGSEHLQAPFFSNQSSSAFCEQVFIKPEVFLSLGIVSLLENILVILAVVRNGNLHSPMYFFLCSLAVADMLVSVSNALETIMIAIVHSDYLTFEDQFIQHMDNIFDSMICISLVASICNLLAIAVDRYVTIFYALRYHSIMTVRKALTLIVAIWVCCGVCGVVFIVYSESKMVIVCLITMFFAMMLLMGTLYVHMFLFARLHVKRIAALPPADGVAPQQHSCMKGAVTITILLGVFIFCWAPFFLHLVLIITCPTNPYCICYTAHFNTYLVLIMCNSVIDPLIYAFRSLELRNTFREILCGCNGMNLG
T3 sequence (P32245 whole entry): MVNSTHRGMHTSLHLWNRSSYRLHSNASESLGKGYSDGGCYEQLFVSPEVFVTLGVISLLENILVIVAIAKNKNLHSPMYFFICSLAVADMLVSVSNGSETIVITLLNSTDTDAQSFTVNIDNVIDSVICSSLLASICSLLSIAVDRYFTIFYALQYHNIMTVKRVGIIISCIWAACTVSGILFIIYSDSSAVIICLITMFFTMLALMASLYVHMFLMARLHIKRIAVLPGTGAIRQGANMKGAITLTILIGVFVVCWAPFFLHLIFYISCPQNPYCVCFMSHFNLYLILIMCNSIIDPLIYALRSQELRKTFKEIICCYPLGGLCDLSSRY
T4 sequence (P33032 whole entry): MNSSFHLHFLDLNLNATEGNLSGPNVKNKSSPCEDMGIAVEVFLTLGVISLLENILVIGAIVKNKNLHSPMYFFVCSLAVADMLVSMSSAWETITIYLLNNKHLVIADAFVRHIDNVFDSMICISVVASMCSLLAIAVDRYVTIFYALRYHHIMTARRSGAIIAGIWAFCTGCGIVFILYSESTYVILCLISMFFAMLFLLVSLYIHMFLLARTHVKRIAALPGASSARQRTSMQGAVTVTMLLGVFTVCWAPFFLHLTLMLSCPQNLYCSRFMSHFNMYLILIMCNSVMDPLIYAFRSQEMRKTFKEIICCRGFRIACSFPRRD

| Compound | IC50 [1] | IC50 [2] | IC50 [3] | EC50 [4] | IC50 [5] | Kb [6] | Kb [7] | EC50 [8] | EC50 [9] | EC50 [10] | Ki ([2]; hek293) | pA2 ([6]; hek293) | Activity [11] | Activity [12] | Activity [13] | Activity [14] | Activity [15] | Activity [16] | Activity [17] | Activity [18] |
| --- | --- | --- | --- | --- | --- | --- | --- | --- | --- | --- | --- | --- | --- | --- | --- | --- | --- | --- | --- | --- |
| CCCC[C@@H]1NC(=O)CCC(=O)NCCCC[C@@H](C(N)=O)NC(=O)[C@H](Cc2c[nH]c3ccccc23)NC(=O)[C@H](CCCN=C(N)N)NC(=O)[C@@H](Cc2ccc3ccccc3c2)NC1=O | 2 µM | 12 nM | 300 nM | > 1 µM | 17 nM | 5.01 nM | 2 nM | – | – | – | – | – | – | – | – | – | – | – | – | – |
| NC(=O)[C@@H]1CCCCNC(=O)CCCC(=O)N2CCC[C@H]2C(=O)N[C@H](Cc2ccccc2)C(=O)N[C@@H](CCCN=C(N)N)C(=O)N[C@@H](Cc2c[nH]c3ccccc23)C(=O)N1 | > 10 µM | 385 nM | > 1000 nM | – | 870 nM | – | – | 29 nM | > 2000 nM | 570 nM | – | – | – | – | – | – | – | – | – | – |
| NC(=O)[C@@H]1CCCCNC(=O)c2cccc(n2)C(=O)N[C@H](Cc2ccc3ccccc3c2)C(=O)N[C@@H](CCCN=C(N)N)C(=O)N[C@@H](Cc2c[nH]c3ccccc23)C(=O)N1 | > 10 µM | > 1000 nM | > 1000 nM | – | > 10000 nM | – | – | – | – | – | – | – | – | – | – | – | – | – | – | – |
| NC(=O)[C@@H]1CCCCNC(=O)CC[C@H](N)C(=O)N[C@@H](Cc2cnc[nH]2)C(=O)N[C@H](Cc2ccc3ccccc3c2)C(=O)N[C@@H](CCCN=C(N)N)C(=O)N[C@@H](Cc2c[nH]c3ccccc23)C(=O)N1 | – | – | – | – | – | – | – | – | – | – | 5.9 nM | 10.6 | – | – | – | – | – | – | – | – |
| NC(=O)[C@@H]1CCCCNC(=O)c2nccnc2C(=O)N[C@H](Cc2ccc3ccccc3c2)C(=O)N[C@@H](CCCN=C(N)N)C(=O)N[C@@H](Cc2c[nH]c3ccccc23)C(=O)N1 | 0.707 µM | 23 nM | > 1000 nM | > 3 µM | 230 nM | – | – | – | – | – | – | – | – | – | – | – | – | – | – | – |
| NC(=O)[C@@H]1CCCCNC(=O)CCCC(=O)N2CCC[C@H]2C(=O)N[C@H](Cc2ccc3ccccc3c2)C(=O)N[C@@H](CCCN=C(N)N)C(=O)N[C@@H](Cc2c[nH]c3ccccc23)C(=O)N1 | > 10 µM | 11 nM | 330 nM | – | 27 nM | 0.158 nM | – | – | – | 23 nM | – | – | – | – | – | – | – | – | – | – |
| N=C(N)NCCC[C@@H]1NC(=O)[C@@H](Cc2ccc3ccccc3c2)NC(=O)c2cccc(n2)C(=O)NCCCC[C@@H](C(N)=O)NC(=O)[C@H](Cc2c[nH]c3ccccc23)NC1=O | – | – | – | – | – | – | – | – | – | – | – | – | 0% | 0% | 0% | 0% | 0% | 0% | 0% | 0% |
| N=C(N)NCCC[C@@H]1NC(=O)[C@@H](Cc2ccc3ccccc3c2)NC(=O)[C@@H]2CCCN2C(=O)c2ccccc2C(=O)NCCCC[C@@H](C(N)=O)NC(=O)[C@H](Cc2c[nH]c3ccccc23)NC1=O | 0.41 µM | 32 nM | 430 nM | > 5 µM | 210 nM | – | – | – | – | – | – | – | 80% | 0% | 0% | 0% | – | 0% | 0% | 0% |
| N=C(N)NCCC[C@@H]1NC(=O)[C@@H](Cc2ccc3ccccc3c2)NC(=O)[C@@H]2CCCN2C(=O)/C=C\C(=O)NCCCC[C@@H](C(N)=O)NC(=O)[C@H](Cc2c[nH]c3ccccc23)NC1=O | > 10 µM | 20 nM | 520 nM | – | 120 nM | – | – | – | – | – | – | – | 0% | 0% | 0% | 0% | 0% | 0% | 0% | 0% |
| N=C(N)NCCC[C@@H]1NC(=O)[C@@H](Cc2ccc3ccccc3c2)NC(=O)c2nccnc2C(=O)NCCCC[C@@H](C(N)=O)NC(=O)[C@H](Cc2c[nH]c3ccccc23)NC1=O | – | – | – | – | – | – | – | – | – | – | – | – | 55% | 0% | 0% | 0% | – | 0% | 0% | 0% |
| N=C(N)NCCC[C@@H]1NC(=O)[C@@H](Cc2ccccc2)NC(=O)[C@@H]2CCCN2C(=O)/C=C\C(=O)NCCCC[C@@H](C(N)=O)NC(=O)[C@H](Cc2c[nH]c3ccccc23)NC1=O | > 10 µM | > 1000 nM | 160 nM | – | 790 nM | – | – | 100 nM | – | – | – | – | 0% | 80% | 0% | 0% | 0% | – | 0% | 0% |
| CCCC[C@@H]1NC(=O)CCC(=O)NCCCC[C@@H](C(N)=O)NC(=O)[C@H](Cc2c[nH]c3ccccc23)NC(=O)[C@H](CCCN=C(N)N)NC(=O)[C@@H](Cc2ccccc2)NC1=O | > 10 µM | 84 nM | 930 nM | – | 520 nM | – | – | – | – | > 1000 nM | – | – | – | – | – | – | – | – | – | – |
| N=C(N)NCCC[C@@H]1NC(=O)[C@@H](Cc2ccccc2)NC(=O)[C@@H]2CCCN2C(=O)c2ccccc2C(=O)NCCCC[C@@H](C(N)=O)NC(=O)[C@H](Cc2c[nH]c3ccccc23)NC1=O | > 10 µM | > 1000 nM | 777 nM | – | > 1000 nM | – | – | 95 nM | – | – | – | – | 0% | 100% | 0% | 0% | 0% | – | 0% | 0% |
| N=C(N)NCCC[C@@H]1NC(=O)[C@@H](Cc2ccccc2)NC(=O)c2nccnc2C(=O)NCCCC[C@@H](C(N)=O)NC(=O)[C@H](Cc2c[nH]c3ccccc23)NC1=O | 0.412 µM | 1100 nM | > 10000 nM | > 10 µM | > 10000 nM | – | – | 27 nM | – | – | – | – | 60% | 70% | 0% | 0% | – | – | 0% | 0% |
| N=C(N)NCCC[C@@H]1NC(=O)[C@@H](Cc2ccccc2)NC(=O)c2cccc(n2)C(=O)NCCCC[C@@H](C(N)=O)NC(=O)[C@H](Cc2c[nH]c3ccccc23)NC1=O | > 10 µM | > 10000 nM | > 10000 nM | > 1 µM | > 10000 nM | – | – | – | – | – | – | – | 15% | 0% | 0% | 0% | – | 0% | 0% | 0% |
